Bioassay records from PubChem.
XBP1 UPR activ: adaptive UPR (XBP1) activation | CHO-XBP1 luciferase reporter, IRE1-XBP1 UPR activation, luminescence; percent of tunicamycin response, DMSO as zero | activation, % at 20 µM | 0.33% of 330,000 active | AID 463104;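 active means versus positive control, 20 µM dose yields 30% or more activation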
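Material: CHO cell line with stable XBP1 luciferase reporter; buffer or medium: F12 medium containing 10% fetal bovine serum; compound: single point, 20 µM final compound, 1% DMSO; incubation: 6 h treatment, 37 °C; measured by: glow luminescence from Steady-Glo reagent; evaluation: activation, % of tunicamycin; control set: tunicamycin high, DMSO low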
CHOP inhibitor: blocks CHOP induction under ER stress. CHO-K1 CHOP-promoter luciferase, tunicamycin-induced, 15-18 h. inhibition, % at 10 µM. 3.8% of 220,000 active;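 active means compounds that reduced the stress-induced luciferase reporter signal by more than about 70% of percent inhibition, limit read from the data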
UPR CHOP act: apoptotic UPR (CHOP) activation; CHO-CHOP luciferase reporter, luminescence; percent of tunicamycin response over DMSO baseline; activation, % at 10 µM; 0.34% of 330,000 active;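 active means at 10 µM dose, activation of 40% or more, normalized to positive control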
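Assay system: CHO-CHOP cells, stable luciferase reporter of PERK-eIF2a-CHOP signalling / Buffer or medium: F12 plus 10% serum / Compound dosing: one dose, 10 µM in 0.5% DMSO / Times: 6 h compound treatment, 37 °C / Technique: luciferase luminescence / Read-out: % reporter activation, DMSO baseline versus tunicamycin full activation / Benchmarks: tunicamycin and DMSO controls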
T cruzi repl: T. cruzi replication inhibition; T. cruzi beta-gal in NIH3T3, luminescence, 90 h; inhibition, % (test concentration not listed); 1.4% of 300,000 active; AID 1885;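 active means mean inhibition across valid replicates above about 55%, limit read from the data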;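 further: signal also drops with host cell toxicity which is not excluded here; higher percent means less beta-gal luminescence so fewer parasites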
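assay system = mouse NIH/3T3 fibroblasts infected with β-gal-expressing T. cruzi Tulahuen C4 | input = 5,000 NIH/3T3 host cells per well | buffer or medium = DMEM plus 2% FBS | timing = 3 h host attachment, then at least 90 h co-culture | measured by = GalScreen luminescence, 60 min | evaluation = luminescence reflecting intracellular parasite burden, expressed as percent inhibition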
Dynein transport: dynein cargo transport inhibition. 3617.4 mouse cells, GR-EGFP nuclear translocation imaging; test concentration mostly 20 µM; stimulated with dexamethasone, 1 µM; stronger effect = lower value. z-score, hits read low. 0.47% of 220,000 active;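 active means plate z-score of nuclear minus cytoplasmic receptor signal below a set negative limit, without overly bright fluorescence or cell loss, cut at about -3.5 in these data, passing the limit was not always enough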;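 further: z-score of nuclear minus cytoplasmic ring GR-EGFP intensity difference per well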
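Buffer or medium: tet-free, stripped-serum medium; Also added: dexamethasone, 1.0 µM final; Technique: high-content fluorescence imaging after fixation; Times: 48 h induction, 1 h compound, 30 min dex at 37 °C; Read-out: per-cell GR-EGFP intensity, nucleus versus surrounding cytoplasmic ring, well-averaged.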
Lmaj promast: Leishmania major promastigote growth inhibition. Leishmania major promastigotes, resazurin fluorescence viability. inhibition, % at 10 µM. 9% of 200,000 active. AID 1063; in the data active means inhibition above about 50%;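 further: promastigotes grown with compound for 44 hours at 28 °C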
Each line names hits and unclear results; the compound was inactive in the other large screens. Only a selection was taken, and hits are over-represented in it overall.

CN(C)/C=C1\C(=O)N(C)N=C1C(F)(F)F	none
O=S(=O)(CCc1ccncc1)C1Cc2cccc3cccc1c23 (configuration not stated)	none (no result: Lmaj promast)
CC(C)[C@H](Nc1nc(-c2ccccc2)nc2c1oc1ccccc12)C(=O)O	none
O=[N+]([O-])c1cc(Oc2cccnc2)cc([N+](=O)[O-])c1	T cruzi repl 60.5
O=[N+]([O-])c1ccc(S(=O)(=O)N2CCN(c3ccc(N4CCOCC4)nn3)CC2)cc1	T cruzi repl 60 (no result: CHOP inhibitor, Dynein transport, Lmaj promast)
CC(=O)c1ccc(N2CCN(c3ccc(S(=O)(=O)NCCCN(C)C)cc3[N+](=O)[O-])CC2)cc1	Lmaj promast 100
CCOc1ccccc1C(=O)Oc1ccc2ccc(=O)oc2c1	none (no result: CHOP inhibitor, Dynein transport, Lmaj promast)
NS(=O)(=O)c1ccc(Nc2nc(-c3ccc(O)cc3O)cs2)cc1	Lmaj promast 63
CC1CC(C)(C)NC(=S)N1CCCC(=O)N1CCN(c2ccccc2F)CC1 (configuration not stated)	Lmaj promast 61
CC(C)C1Oc2cc3oc(=O)ccc3cc2C1=O (configuration not stated)	none
O=C(COC(=O)C1CCN(S(=O)(=O)c2ccccc2C(F)(F)F)CC1)NCc1ccc(F)cc1	none
Cc1cccc(N(CC(=O)NC(C)C)C(=O)CCC(=O)Nc2nccs2)c1	none (no result: CHOP inhibitor, Dynein transport, Lmaj promast)
CNc1ncnc(Sc2ccc(Cl)cc2)c1[N+](=O)[O-]	T cruzi repl 65.7 (no result: Lmaj promast)
Cc1c(/C=N/Nc2ccc(F)cc2)c(O)n(C)c(=O)c1C#N	Lmaj promast 60.2
COCCCn1c(=S)[nH]c2sc3c(c2c1=O)CCCS3	none
CCOC(=O)c1c(NC(=O)CSc2nc3cc(Cl)ccc3c(=O)n2Cc2ccco2)sc(C(=O)N(C)C)c1C	T cruzi repl 61, Lmaj promast 78
CCNC(=S)N/N=C/c1cccc(OCc2c(F)cccc2Cl)c1	T cruzi repl 59
Cc1ccc(/C=C/C(=O)c2ccccc2O)cc1	none (no result: Lmaj promast)
O=C(N/N=C/c1ccc(-c2ccccc2[N+](=O)[O-])o1)c1cccnc1	Lmaj promast 95
N#Cc1ccc(C(=O)Nc2cc(S(=O)(=O)N3CCCC3)ccc2OCC(F)(F)F)cc1	Lmaj promast 58.5
Cc1c(Cl)c([N+](=O)[O-])nn1CCCC(=O)N1CCN(c2ccccc2)CC1	none
c1cncc(-c2nc(NCc3ccco3)c3ccccc3n2)c1	Lmaj promast 76.8
CCCC(c1nnnn1CCOC)N1CCN(c2nc3ccccc3s2)CC1 (configuration not stated)	none
CN(C)S(=O)(=O)c1cccc(C(=O)Nc2ccccc2[N+](=O)[O-])c1	none
Cc1ccc(S(=O)(=O)CCC(=O)OCC(=O)NC(C)c2ccccc2)cc1 (configuration not stated)	none (no result: CHOP inhibitor, T cruzi repl, Dynein transport, Lmaj promast)
CC1(C)CC(=O)C(C=NCC2CCCO2)=C(O)C1 (configuration not stated)	none (no result: T cruzi repl)
COc1c(C)cc(Br)cc1C(=O)Nc1ccccc1N1CCN(C(=O)c2ccccc2)CC1	T cruzi repl 66
O=C(NCc1ccco1)N1c2ccccc2Sc2ccccc21	Lmaj promast 62
COc1ccc(C2C([N+](=O)[O-])=C(C)N(C)C(=O)N2C)cc1OC (configuration not stated)	none
CC(=O)N/C(=C\c1ccccc1)C(=O)OC(C)C(=O)NCc1ccccc1 (configuration not stated)	none (no result: CHOP inhibitor, Dynein transport, Lmaj promast)
COc1cc(CN2CCCC(CO)(Cc3ccccc3C)C2)cc2c1OCO2 (configuration not stated)	Lmaj promast 69
CC(NC(=O)CNC(=S)N(Cc1ccccc1)Cc1cccnc1)c1ccccc1 (configuration not stated)	T cruzi repl 54.5, Lmaj promast 65.1
C=CCN1C(=O)CSc2ccc(C(=O)NCc3ccco3)cc21	none
CC1=Nc2ccccc2/C1=C\c1nc(-c2ccccc2)oc1O	none
Oc1ccc(N2CCN(C(=S)NCCc3ccccc3)CC2)cc1	Lmaj promast 98
CC1CCN(CCOCCOc2ccccc2Br)CC1	Lmaj promast 82.2
Cc1ccc2[nH]c3c(=O)n(CC(=O)N4CCN(C)CC4)ncc3c2c1	none (no result: CHOP inhibitor, Dynein transport, Lmaj promast)
CCN1CCN(c2ncnc3c2c(-c2ccccc2)cn3-c2ccc(F)cc2)CC1	Lmaj promast 86
O=C(/C=C/c1cccc(Cl)c1)Nc1ccncc1	Lmaj promast 61
CC(C)c1csc(CN2CCC(CO)(Cc3cccc(F)c3)CC2)n1	T cruzi repl 68
Cc1cccc(-c2nc(NCCCN3CCOCC3)c3ccccc3n2)c1	Lmaj promast 100.4
Cc1ccc(NC(=O)CN(C)C(=O)CSc2nccn2C)cc1	none (no result: CHOP inhibitor, T cruzi repl, Dynein transport, Lmaj promast)
O=C1CN(S(=O)(=O)c2cccc(Br)c2)CCN1	none (no result: CHOP inhibitor, T cruzi repl, Dynein transport, Lmaj promast)
CCN(c1ccccc1)S(=O)(=O)c1ccc(Cl)c(NC(=O)CN2CCN(C)CC2)c1	none (no result: CHOP inhibitor, T cruzi repl, Dynein transport, Lmaj promast)
